How the values were obtained:
[1] = target: T1, Oxysterols receptor LXR-beta (Homo sapiens) (UniProt P55055); assay: Agonist activity at human LXR-beta expressed in African green monkey CV1 cells measured after 18 to 20 hrs by luciferase reporter gene assay relative to pan agonist 1-(2,4-difluorobenzyl)-2-oxo-6-(4-phenoxyphenyl)-4-(trifluoromethyl)-1,2-dihydropyridine-3-carbonitrile; type: cell-based; settings: CV-1
T1 sequence (whole entry): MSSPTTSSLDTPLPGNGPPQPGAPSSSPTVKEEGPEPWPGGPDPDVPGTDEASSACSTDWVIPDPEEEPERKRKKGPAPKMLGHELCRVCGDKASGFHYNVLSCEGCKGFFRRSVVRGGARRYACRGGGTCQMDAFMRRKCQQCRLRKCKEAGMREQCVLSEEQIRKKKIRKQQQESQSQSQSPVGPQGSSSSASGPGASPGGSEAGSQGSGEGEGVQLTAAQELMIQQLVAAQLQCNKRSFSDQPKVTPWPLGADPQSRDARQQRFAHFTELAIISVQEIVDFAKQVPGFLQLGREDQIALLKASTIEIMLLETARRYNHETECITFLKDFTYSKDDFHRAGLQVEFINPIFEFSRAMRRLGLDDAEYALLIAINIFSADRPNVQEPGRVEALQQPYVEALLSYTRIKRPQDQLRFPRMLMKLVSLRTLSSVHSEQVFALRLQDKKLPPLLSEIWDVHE

[2] = target: T2, Oxysterols receptor LXR-beta (Homo sapiens, UniProt P55055); assay: Agonist activity at human LXR-beta expressed in African green monkey CV1 cells measured after 18 to 20 hrs by luciferase reporter gene assay; type: cell-based, CV-1
T2 sequence (P55055 whole entry): T1 sequence (whole entry)

[3] = target: Retinoic acid receptor RXR-alpha/oxysterols receptor LXR-beta (Homo sapiens, UniProt P55055); assay: Displacement of [3H]-24,25-epoxycholesterol from human LXRbeta/RXRalpha expressed in baculovirus infected Sf9 cells by scintillation proximity analysis
Method in brief: (§1)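 Binding affinity measured using full-length LXRα–RXRα and LXRβ–RXRα heterodimers.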

[4] = target: Retinoic acid receptor RXR-alpha/oxysterols receptor LXR-alpha (Homo sapiens, UniProt Q13133); assay: Displacement of [3H]-24,25-epoxycholesterol from human LXRalpha/RXRalpha expressed in baculovirus infected Sf9 cells by scintillation proximity analysis; method in brief: as §1
[5] = target: T3, Oxysterols receptor LXR-alpha (Homo sapiens, UniProt Q13133); assay: Agonist activity at human LXR-alpha expressed in African green monkey CV1 cells measured after 18 to 20 hrs by luciferase reporter gene assay relative to pan agonist 1-(2,4-difluorobenzyl)-2-oxo-6-(4-phenoxyphenyl)-4-(trifluoromethyl)-1,2-dihydropyridine-3-carbonitrile; type: cell-based; settings: CV-1, human; read-out: Efficacy
T3 sequence (Q13133 whole entry): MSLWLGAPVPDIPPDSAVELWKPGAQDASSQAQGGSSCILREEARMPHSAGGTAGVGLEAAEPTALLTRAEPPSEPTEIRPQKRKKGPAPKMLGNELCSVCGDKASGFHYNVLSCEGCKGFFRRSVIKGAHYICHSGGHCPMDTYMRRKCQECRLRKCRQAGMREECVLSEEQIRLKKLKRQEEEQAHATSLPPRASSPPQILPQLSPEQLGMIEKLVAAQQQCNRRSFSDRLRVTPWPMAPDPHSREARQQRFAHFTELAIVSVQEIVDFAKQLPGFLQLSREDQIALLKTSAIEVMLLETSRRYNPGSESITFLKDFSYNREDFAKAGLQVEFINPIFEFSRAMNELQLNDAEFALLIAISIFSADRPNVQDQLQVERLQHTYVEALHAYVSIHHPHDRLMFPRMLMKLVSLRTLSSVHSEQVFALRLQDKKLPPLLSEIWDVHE

[6] = target: T2, Oxysterols receptor LXR-beta; assay: Agonist activity at LXR-beta in human HeLa cells assessed as induction of ABCA1 by beta-galactosidase/luciferase reporter gene assay; type: cell-based
Method in brief: (§2)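 HeLa cells carrying endogenous LXRα and LXRβ receptors, transfected with an ABCA1 LXREx3 reporter construct; agonist-driven reporter induction measured.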

[7] = target: T3, Oxysterols receptor LXR-alpha; assay: Agonist activity at human LXR-alpha expressed in African green monkey CV1 cells measured after 18 to 20 hrs by luciferase reporter gene assay; type: cell-based, CV-1
[8] = target: T1, Oxysterols receptor LXR-beta (Homo sapiens); assay: Agonist activity at LXR-beta in human HeLa cells assessed as induction of ABCA1 by beta-galactosidase/luciferase reporter gene assay relative to control; type: cell-based; method in brief: as §2
[9] = target: T2, Oxysterols receptor LXR-beta; assay: Agonist activity at LXR-beta in human whole blood assessed as ABCA1 gene induction by measuring ABCA1 mRNA level after 4 hrs by SYBR-Green dye-based Q-PCR analysis; type: tissue-based
[10] = target: T1, Oxysterols receptor LXR-beta (Homo sapiens); assay: (§3) Agonist activity at LXR-beta in human whole blood assessed as ABCA1 gene induction by measuring ABCA1 mRNA level after 4 hrs by SYBR-Green dye-based Q-PCR analysis relative to pan agonist 2-(4-(5-(5-cyano-1-(2,4-difluorobenzyl)-6-oxo-4-(trifluoromethyl)-1,6-dihydropyridin-2-yl)thiophen-2-yl)-3-methylphenyl)acetic acid; type: tissue-based
[11] = target: Alpha-1-acid glycoprotein 1 (Homo sapiens, UniProt P02763); assay: Binding affinity to human alpha-1-AGP at 1 uM measured after 4 hrs by equilibrium dialysis method relative to control; type: ADME; settings: for PB: isolated protein, 4 h, 1 µM; for fraction unbound at 4 h, 1 µM: human alpha-1-acid glycoprotein, read-out: PB
Albumin = Albumin (Homo sapiens, UniProt P02768); assay: Binding affinity to human serum albumin at 1 uM measured after 4 hrs by equilibrium dialysis method relative to control; type: ADME; settings: for PB: isolated protein, 4 h, 1 µM
[12] = Clearance in cynomolgus monkey at 0.2 mg/kg, iv administered as cassette dose by LC/MS/MS analysis; type: ADME, organism-based, Macaca fascicularis; settings: in vivo
[13] = Half life in cynomolgus monkey at 0.2 mg/kg, iv administered as cassette dose by LC/MS/MS analysis; type: ADME, organism-based, Macaca fascicularis; settings: in vivo
[14] = Half life in cynomolgus monkey at 0.25 mg/kg, iv administered as 10 mins infusion by LC/MS/MS analysis; type: ADME, organism-based, Macaca fascicularis; settings: in vivo
Method in brief: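 Cynomolgus monkey intravenous PK, with n = 2 animals at the 0.25 mg/kg dose. Plasma clearance (mL/min/kg) and terminal t1/2 (h) derived from the plasma concentration–time profile.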

[15] = Half life in cynomolgus monkey at 1 mg/kg, iv administered as 10 mins infusion by LC/MS/MS analysis; type: ADME, organism-based, Macaca fascicularis; settings: in vivo
[16] = Half life in human plasma; type: ADME, cell-free
Method in brief: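 Human plasma half-life was obtained from a clinical single ascending dose PK study.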

[17] = target: T4, Alpha-1-acid glycoprotein (Rattus norvegicus, UniProt P02764); assay: Binding affinity to rat alpha-1-AGP at 1 uM measured after 4 hrs by equilibrium dialysis method relative to control; type: ADME; settings: rat alpha-1-acid glycoprotein, read-out: PB (converted)
T4 sequence (P02764 whole entry): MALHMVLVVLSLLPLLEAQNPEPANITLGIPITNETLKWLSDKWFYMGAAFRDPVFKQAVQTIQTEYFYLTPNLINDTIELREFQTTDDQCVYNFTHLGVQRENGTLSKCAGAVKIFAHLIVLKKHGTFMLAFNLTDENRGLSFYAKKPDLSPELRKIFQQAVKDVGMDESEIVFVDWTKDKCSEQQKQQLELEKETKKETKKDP

[18] = Binding affinity to dog alpha-1-AGP at 1 uM measured after 4 hrs by equilibrium dialysis method relative to control; type: ADME, Canis lupus familiaris; settings: dog alpha-1-acid glycoprotein, read-out: PB (converted)
[19] = target: T2, Oxysterols receptor LXR-beta; assay: Agonist activity at LXR-beta in human whole blood assessed as ABCG1 gene induction by measuring ABCA1 mRNA level after 4 hrs by SYBR-Green dye-based Q-PCR analysis; type: tissue-based
[20] = target: T1, Oxysterols receptor LXR-beta (Homo sapiens); assay: as §3, with “as ABCG1” for “as ABCA1”; type: tissue-based

Chain of Alpha-1-acid glycoprotein 1 (P02763 whole entry): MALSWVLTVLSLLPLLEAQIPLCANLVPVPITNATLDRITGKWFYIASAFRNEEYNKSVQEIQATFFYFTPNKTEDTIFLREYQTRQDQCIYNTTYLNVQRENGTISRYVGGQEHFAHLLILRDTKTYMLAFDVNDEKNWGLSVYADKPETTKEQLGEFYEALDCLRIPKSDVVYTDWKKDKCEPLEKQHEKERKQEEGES
Chain of Albumin (P02768 whole entry): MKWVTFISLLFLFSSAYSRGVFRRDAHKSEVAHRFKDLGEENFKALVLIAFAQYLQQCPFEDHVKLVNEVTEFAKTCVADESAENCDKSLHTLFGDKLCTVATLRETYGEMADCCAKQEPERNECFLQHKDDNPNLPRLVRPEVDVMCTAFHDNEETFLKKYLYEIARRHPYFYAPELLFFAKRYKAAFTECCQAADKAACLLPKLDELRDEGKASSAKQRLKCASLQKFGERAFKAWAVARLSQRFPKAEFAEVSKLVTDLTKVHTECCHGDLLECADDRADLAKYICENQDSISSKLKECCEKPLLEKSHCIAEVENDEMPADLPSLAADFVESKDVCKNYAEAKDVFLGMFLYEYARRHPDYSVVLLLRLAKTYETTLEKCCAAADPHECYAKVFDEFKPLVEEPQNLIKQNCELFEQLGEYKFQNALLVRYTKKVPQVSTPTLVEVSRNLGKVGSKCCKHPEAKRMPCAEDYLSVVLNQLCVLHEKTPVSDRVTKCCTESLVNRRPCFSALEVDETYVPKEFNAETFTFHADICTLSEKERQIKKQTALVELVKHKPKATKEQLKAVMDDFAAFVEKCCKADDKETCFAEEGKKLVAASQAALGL
Chain of Retinoic acid receptor RXR-alpha/oxysterols receptor LXR-beta (P19793 whole entry, one chain of several): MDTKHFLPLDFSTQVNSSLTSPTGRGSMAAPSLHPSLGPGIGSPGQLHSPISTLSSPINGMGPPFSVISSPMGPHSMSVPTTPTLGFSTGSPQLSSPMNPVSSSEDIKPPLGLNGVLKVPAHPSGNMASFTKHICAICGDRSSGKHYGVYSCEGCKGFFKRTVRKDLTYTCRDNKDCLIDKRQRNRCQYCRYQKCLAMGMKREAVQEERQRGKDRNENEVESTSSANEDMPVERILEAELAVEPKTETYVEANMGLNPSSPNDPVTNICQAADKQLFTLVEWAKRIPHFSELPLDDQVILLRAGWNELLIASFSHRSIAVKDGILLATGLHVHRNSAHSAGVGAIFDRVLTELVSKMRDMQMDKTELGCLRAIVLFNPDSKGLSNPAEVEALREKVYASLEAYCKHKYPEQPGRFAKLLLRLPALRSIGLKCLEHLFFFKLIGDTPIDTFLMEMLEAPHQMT
Chain of Retinoic acid receptor RXR-alpha/oxysterols receptor LXR-alpha (P19793 whole entry, one chain of several): as above

| SMILES | Efficacy [1] [%] | EC50 [2] [µM] | Ki [3] [µM] | Ki [4] [µM] | Emax [5] [%] | EC50 [6] [µM] | EC50 [7] [µM] | Efficacy [8] [%] | EC50 [9] [µM] | Efficacy [10] [%] | other results |
| --- | --- | --- | --- | --- | --- | --- | --- | --- | --- | --- | --- |
| CC(C)(O)c1cn(-c2ccc(-c3cc(F)c(CO)c(S(C)(=O)=O)c3)cc2)c(C(C)(C)c2c(Cl)cccc2Cl)n1 | 72 | 0.042 | 0.006 | 0.038 | 25 | 0.003 | 0.03 | 23 | 0.015 | 43 | – |
| CC(C)(O)c1cn(-c2ccc(-c3cc(F)c(CO)c(S(C)(=O)=O)c3)cc2)c(Cc2c(Cl)cccc2Cl)n1 | 54 | 0.14 | 0.011 | 0.075 | 17 | 0.005 | 0.069 | 43 | 0.042 | 51 | – |
| CC(C)(O)c1cn(-c2ccc(-c3ccc(CO)c(S(C)(=O)=O)c3)cc2)c(C(C)(C)c2ccccc2Cl)n1 | 74 | 0.17 | 0.013 | 0.074 | 46 | 0.012 | 0.11 | 56 | 0.3 | 46 | PB [11]: 90.2%; PB (Albumin): 96.1% |
| CC(C)(O)c1cn(-c2ccc(-c3cc(F)c(CO)c(S(C)(=O)=O)c3)cc2F)c(C(C)(C)c2ccccc2Cl)n1 | 79 | 0.05 | 0.018 | 0.009 | 25 | 0.002 | 0.057 | 29 | 0.046 | 35 | – |
| CC(O)c1ccc(-c2ccc(-n3cc(C(C)(C)O)nc3C(C)(C)c3ccccc3Cl)cc2)cc1S(C)(=O)=O (configuration not stated) | 93 | 0.22 | 0.04 | 0.18 | 47 | 0.021 | 0.12 | 68 | 0.87 | 47 | clearance [12]: 5.6 mL/min/kg; half-life [13]: 5.5 h |
| CC(C)(O)c1cn(-c2ccc(-c3ccc(CO)c(S(C)(=O)=O)c3)cc2)c(Cc2ccccc2Cl)n1 | 50 | 0.06 | 0.005 | 0.031 | 39 | 0.009 | 0.1 | 54 | 0.3 | 72 | t1/2 [14]: 0.8 h |
| CC(C)(O)c1cn(-c2ccc(-c3cc(F)c(CO)c(S(C)(=O)=O)c3)cc2F)c(C(C)(C)c2c(F)cccc2Cl)n1 | 86 | 0.02 | 0.014 | 0.07 | 15 | 0.001 | 0.011 | 30 | 0.041 | 33 | – |
| CC(C)(O)c1cn(-c2ccc(-c3cc(F)c(CO)c(S(C)(=O)=O)c3)cc2)c(C(C)(C)c2ccccc2F)n1 | 68 | 0.16 | 0.014 | 0.081 | 13 | 0.012 | 0.13 | 15 | 0.043 | 28 | – |
| CC(C)(O)c1cn(-c2ccc(-c3cc(F)c(CO)c(S(C)(=O)=O)c3)cc2Cl)c(C(C)(C)c2c(Cl)cccc2Cl)n1 | 51 | 0.027 | 0.048 | 0.05 | 6 | 0.002 | 0.008 | 12 | 0.005 | 16 | – |

The remaining molecules from weak to strong by EC50 [6], led by results:

| Efficacy [1] [%] | EC50 [2] [µM] | Ki [3] [µM] | Ki [4] [µM] | Emax [5] [%] | EC50 [6] [µM] | EC50 [7] [µM] | Efficacy [8] [%] | EC50 [9] [µM] | Efficacy [10] [%] | SMILES | other results |
| --- | --- | --- | --- | --- | --- | --- | --- | --- | --- | --- | --- |
| – | – | – | – | 38 | 0.033 | 0.22 | 50 | 1.2 | 55 | CC(C)(O)c1cn(-c2ccc(-c3cccc(S(C)(=O)=O)c3)cc2)c(C(C)(C)c2ccccc2Cl)n1 [BMS-779788] | t1/2 [15]: 7.4 h; clearance [12]: 2.9 mL/min/kg; half-life [13]: 8.9 h; half-life [16]: 100 to 200 h; fraction unbound at 4 h, 1 µM [11]: 0.001; fraction unbound at 4 h, 1 µM (Albumin; human serum albumin, read-out: PB): 0.028 to 0.03; fraction unbound at 4 h, 1 µM [17]: 0.08; fraction unbound at 4 h, 1 µM [18]: 0.02; EC50 [19]: 1.1 µM; Efficacy [20]: 60% |
| 41 | 0.17 | 0.011 | 0.016 | 20 | 0.018 | 0.099 | 42 | 0.38 | 32 | CC(C)(O)c1cn(-c2ccc(-c3cccc(S(C)(=O)=O)c3)cc2)c(C(C)(C)c2c(Cl)cccc2Cl)n1 | fraction unbound at 4 h, 1 µM [11]: 0.004 to 0.01; PB (Albumin): 97.9% |
| 83 | 0.072 | 0.01 | 0.053 | 29 | 0.008 | 0.076 | 43 | 0.057 | 47 | CC(C)(O)c1cn(-c2ccc(-c3cc(F)c(CO)c(S(C)(=O)=O)c3)cc2)c(C(C)(C)c2ccccc2Cl)n1 | clearance [12]: 8.4 mL/min/kg; half-life [13]: 5.6 h; PB [11]: 86.6%; PB (Albumin): 95.5% |
| 67 | 0.025 | 0.013 | 0.017 | 18 | 0.002 | 0.012 | 9 | 0.023 | 17 | CC(c1c(Cl)cccc1Cl)c1nc(C(C)(C)O)cn1-c1ccc(-c2cc(F)c(CO)c(S(C)(=O)=O)c2)cc1F (configuration not stated) | – |

— ChEMBL document CHEMBL3867488 (ACS Med Chem Lett, 2016)
